≈ marks a conversion by molar mass, not a printed value.
How the values were obtained:
Enterococcus faecalis = assay: In vitro antibacterial activity against Enterococcus faecalis A 9809; format: functional
Pseudomonas aeruginosa = assay: Compound was tested in vitro for its antibacterial activity (minimum inhibitory concentration, MIC) against Pseudomonas aeruginosa A 9843; format: functional
Klebsiella pneumoniae = assay: In vitro antibacterial activity against Klebsiella pneumoniae A 9664; format: functional
Enterobacter cloacae = assay: In vitro antibacterial activity against Enterobacter cloacae A 9656; format: functional
Mus musculus = assay: Compound was evaluated in vivo in urine sample collected over 24 hours for its concentration after 40 mg/kg peroral administration to mice; format: functional; details: route oral
Outline: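 Mice were dosed at 40 mg/kg, either orally with a blunt needle and syringe or intramuscularly, with separate groups for each route. Blood was drawn from the orbital sinus at 5, 15, 30, 60, 120 and 180 min. Urine was pooled over 24 h. Drug levels were measured by agar disk diffusion microbioassay with Salmonella enteritidis A9531 as the assay organism.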

Serratia marcescens = assay: In vitro antibacterial activity (minimum inhibitory concentration) against Serratia marcescens A 20019.; format: functional
Proteus mirabilis = assay: In vitro antibacterial activity (minimum inhibitory concentration, MIC) against Proteus mirabilis A 9900; format: functional
Bacteroides fragilis = assay: Compound was tested in vitro for its antibacterial activity (minimum inhibitory concentration) against Bacteroides fragilis A 22862.; format: functional; details: A22862
[1] = Compound was tested for the dose to protect 50% of mice from lethal infection against Streptococcus pneumoniae after peroral administration to OF1-strain of female Swiss mice.; format: functional; details: po, read-out: PD50
Outline: (§1)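 Compounds dissolved in sterile water and given orally to female OF1 Swiss mice weighing 18-25 g, five mice per group.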

Canis familiaris = assay: Compound was evaluated in vivo in urine sample collected over 24 hours for its concentration after 25 mg/kg peroral administration to dogs.; details: route oral
Staphylococcus aureus [2] = assay: In vitro antibacterial activity against Staphylococcus aureus A 24227; format: functional
Escherichia coli [3] = assay: In vitro antibacterial activity against Escherichia coli A 15119; format: functional
Morganella morganii = assay: In vitro antibacterial activity against Morganella morganii A 15153; format: functional
Escherichia coli [4] = assay: Compound was tested for the dose to protect 50% of mice from lethal infection against Escherichia coli A 15119 after peroral administration to OF1-strain of female Swiss mice.; format: functional; details: po, read-out: PD50; outline: as §1
Staphylococcus aureus [5] = assay: In vitro antibacterial activity (minimum inhibitory concentration, MIC) against Staphylococcus aureus A 9537.; format: functional
Streptococcus pneumoniae = assay: In vitro antibacterial activity against Streptococcus pneumoniae A 9585; format: functional
Haemophilus influenzae = assay: In vitro antibacterial activity against Haemophilus influenzae A 21515; format: functional

| Structure (SMILES) | MIC (Enterococcus faecalis) | MIC (Pseudomonas aeruginosa) | MIC (Klebsiella pneumoniae) | MIC (Enterobacter cloacae) | UR (Mus musculus) | MIC (Serratia marcescens) | MIC (Proteus mirabilis) | MIC (Bacteroides fragilis) | ED50 [1] | UR (Canis familiaris) | MIC (Staphylococcus aureus [2]) | MIC (Escherichia coli [3]) | MIC (Morganella morganii) | ED50 (Escherichia coli [4]) | MIC (Staphylococcus aureus [5]) | MIC (Streptococcus pneumoniae) | S | MIC (Haemophilus influenzae) |
| --- | --- | --- | --- | --- | --- | --- | --- | --- | --- | --- | --- | --- | --- | --- | --- | --- | --- | --- |
| CC(C)(C)n1cc(C(=O)O)c(=O)c2cc(F)c(N3CC[C@H](N)C3)nc21 | 0.06 µg/mL (≈ 0.172 µM) | 0.25 µg/mL (≈ 0.718 µM) | 0.03 µg/mL (≈ 0.0861 µM) | 0.03 µg/mL (≈ 0.0861 µM) | 10% | 0.25 µg/mL (≈ 0.718 µM) | 0.13 µg/mL (≈ 0.373 µM) | 1 µg/mL (≈ 2.87 µM) | > 25 mg/kg | 9% | 0.002 µg/mL (≈ 0.00574 µM) | 0.016 µg/mL (≈ 0.0459 µM) | 0.13 µg/mL (≈ 0.373 µM) | 1.2 mg/kg | 0.004 µg/mL (≈ 0.0115 µM) | 0.008 µg/mL (≈ 0.023 µM) | – | – |
| CC(C)(C)n1cc(C(=O)O)c(=O)c2cc(F)c(N3CCNCC3)cc21 | 2 µg/mL (≈ 5.76 µM) | 0.5 µg/mL (≈ 1.44 µM) | 0.06 µg/mL (≈ 0.173 µM) | 0.13 µg/mL (≈ 0.374 µM) | – | 0.5 µg/mL (≈ 1.44 µM) | 0.25 µg/mL (≈ 0.72 µM) | – | – | – | – | 0.06 µg/mL (≈ 0.173 µM) | 0.25 µg/mL (≈ 0.72 µM) | – | 0.25 µg/mL (≈ 0.72 µM) | – | 130 µg/mL | – |
| CC(C)(C)n1cc(C(=O)O)c(=O)c2cc(F)c(N3CCNCC3)nc21 | 1 µg/mL (≈ 2.87 µM) | 0.5 µg/mL (≈ 1.44 µM) | 0.03 µg/mL (≈ 0.0861 µM) | 0.06 µg/mL (≈ 0.172 µM) | – | 0.06 µg/mL (≈ 0.172 µM) | 0.13 µg/mL (≈ 0.373 µM) | 8 µg/mL (≈ 23 µM) | – | – | 0.25 µg/mL (≈ 0.718 µM) | 0.016 µg/mL (≈ 0.0459 µM) | 0.06 µg/mL (≈ 0.172 µM) | – | 0.06 µg/mL (≈ 0.172 µM) | 1 µg/mL (≈ 2.87 µM) | 820 µg/mL | 0.016 µg/mL (≈ 0.0459 µM) |
| CC(CF)(CF)n1cc(C(=O)O)c(=O)c2cc(F)c(N3CC[C@H](N)C3)cc21.CS(=O)(=O)O | 0.5 µg/mL | 0.25 µg/mL | 0.13 µg/mL | 0.06 µg/mL | – | 0.13 µg/mL | 0.03 µg/mL | 4 µg/mL | – | – | 0.13 µg/mL | 0.008 µg/mL | 0.016 µg/mL | – | 0.06 µg/mL | 0.5 µg/mL | – | 0.001 µg/mL |
| CC(CF)(CF)n1cc(C(=O)O)c(=O)c2cc(F)c(N3CCNCC3)nc21.Cl | 16 µg/mL | 4 µg/mL | 0.25 µg/mL | 0.25 µg/mL | – | 0.5 µg/mL | 1 µg/mL | 125 µg/mL | – | – | 4 µg/mL | 0.13 µg/mL | 0.13 µg/mL | – | 4 µg/mL | 16 µg/mL | – | 0.25 µg/mL |
| CC(C)(CF)n1cc(C(=O)O)c(=O)c2cc(F)c(N3CCNCC3)nc21.Cl | 2 µg/mL | 1 µg/mL | 0.25 µg/mL | 0.25 µg/mL | – | 0.25 µg/mL | 0.25 µg/mL | 16 µg/mL | – | – | 0.5 µg/mL | 0.13 µg/mL | 0.13 µg/mL | – | 0.25 µg/mL | 0.5 µg/mL | 1600 µg/mL | 0.13 µg/mL |
| Cl.O=C(O)c1cn(C(CF)(CF)CF)c2nc(N3CCNCC3)c(F)cc2c1=O | 16 µg/mL | 16 µg/mL | 1 µg/mL | 0.5 µg/mL | – | 1 µg/mL | 2 µg/mL | 125 µg/mL | – | – | 8 µg/mL | 0.5 µg/mL | 0.5 µg/mL | – | 8 µg/mL | 32 µg/mL | – | 0.5 µg/mL |
| Cl.N[C@H]1CCN(c2nc3c(cc2F)c(=O)c(C(=O)O)cn3C(CF)(CF)CF)C1 | 32 µg/mL | 32 µg/mL | 2 µg/mL | 2 µg/mL | – | 2 µg/mL | 2 µg/mL | 125 µg/mL | – | – | 8 µg/mL | 0.5 µg/mL | 2 µg/mL | – | 4 µg/mL | 32 µg/mL | – | 0.25 µg/mL |
| CC(C)(CF)n1cc(C(=O)O)c(=O)c2cc(F)c(N3CC[C@H](N)C3)nc21.Cl | 4 µg/mL | 1 µg/mL | 0.03 µg/mL | 0.13 µg/mL | – | 0.25 µg/mL | 0.5 µg/mL | 16 µg/mL | – | – | 0.13 µg/mL | 0.03 µg/mL | 0.06 µg/mL | – | 0.03 µg/mL | 0.03 µg/mL | – | 0.5 µg/mL |
| Cl.O=C(O)c1cn(C(CF)(CF)CF)c2nc(N3CC4C[C@@H]3CN4)c(F)cc2c1=O | 32 µg/mL | 4 µg/mL | 0.5 µg/mL | 0.25 µg/mL | – | 1 µg/mL | 1 µg/mL | 125 µg/mL | – | – | 4 µg/mL | 0.25 µg/mL | 0.25 µg/mL | – | 4 µg/mL | 32 µg/mL | 240 µg/mL | 0.06 µg/mL |
| CC(C)(CF)n1cc(C(=O)O)c(=O)c2cc(F)c(N3CC(N)C3)cc21.Cl | 0.5 µg/mL | 0.5 µg/mL | 0.016 µg/mL | 0.06 µg/mL | – | 0.13 µg/mL | 0.06 µg/mL | 2 µg/mL | – | – | 0.016 µg/mL | 0.004 µg/mL | 0.016 µg/mL | – | 0.016 µg/mL | 1 µg/mL | – | 0.06 µg/mL |
| CC(CF)(CF)n1cc(C(=O)O)c(=O)c2cc(F)c(N3CC4C[C@@H]3CN4)nc21.Cl | 4 µg/mL | 1 µg/mL | 0.5 µg/mL | 0.13 µg/mL | – | 0.5 µg/mL | 0.5 µg/mL | 32 µg/mL | – | – | 2 µg/mL | 0.13 µg/mL | 0.13 µg/mL | – | 2 µg/mL | 8 µg/mL | – | 0.016 µg/mL |
| C[C@H]1C[C@H](N)CN1c1nc2c(cc1F)c(=O)c(C(=O)O)cn2C(C)(C)CF.Cl | 0.13 µg/mL | 1 µg/mL | 0.06 µg/mL | 0.06 µg/mL | – | 0.13 µg/mL | 0.13 µg/mL | 16 µg/mL | – | – | 0.008 µg/mL | 0.016 µg/mL | 0.13 µg/mL | – | 0.008 µg/mL | 0.13 µg/mL | – | 0.016 µg/mL |
